# Published values pooled from the literature.
# Compare with care: the assays were run in different laboratories. pEC50, pIC50: −log10 of the molar value.
# Cell line: MV4-11
# Observed: cell growth or viability
Structure (SMILES),method,time,measurement,value
COc1ccc(-c2c(-c3ccc(C#N)c(F)c3)nc(N3CCC(N)CC3)n(C)c2=O)cc1F,resazurin,96 h,pEC50,8.54
CC(C)C[C@H](NC(=O)[C@H](Cc1ccccc1)NC(=O)c1cnccn1)B(O)O,ATP luminescence,,pIC50,8.41
NNCCc1ccccc1,resazurin,96 h,pEC50,< 5.70
c1cc(Nc2nccc(NC3CCCCC3)n2)cc(-c2ncco2)c1,ATP luminescence,72 h,pEC50,6.29
Cc1ncsc1-c1ccc(CNC(=O)[C@@H]2C[C@H](O)CN2C(=O)[C@@H](NC(=O)C2(F)CC2)C(C)(C)C)c(OCCc2ccc(CN3CCN(c4cc(-c5ccccc5O)nnc4N)CC3)cc2)c1,ATP luminescence,7 days,pIC50,5.77
COc1cc2nccc(Oc3ccc(NC(=O)C4(C(=O)Nc5ccc(F)cc5)CC4)cc3)c2cc1OC,trypan blue,72 h,pIC50,7.92
c1cc(Nc2nccc(NC3CCCCC3)n2)cc(-n2ccnc2)c1,ATP luminescence,72 h,pEC50,7.24
CC(C)[C@H](N)C(=O)N1CCC[C@H]1B(O)O,ATP luminescence,48 h,pIC50,7.11
CC(C)Nc1ccnc(Nc2ccc(-c3ccccc3)cc2)n1,ATP luminescence,72 h,pEC50,4.92
CC[C@@H](C)[C@H](N)C(=O)N1Cc2ccccc2C1,ATP luminescence,24 h,pIC50,5.94
CC(C)Nc1ccnc(Nc2ccc(C(N)=O)cc2)n1,ATP luminescence,72 h,pEC50,5.60
O=C(O)c1ccc(CN2CCC(CN[C@@H]3C[C@H]3c3ccccc3)CC2)cc1,resazurin,96 h,pEC50,7.40
Nc1ncc(-c2cnn(C3CCNCC3)c2)cc1-c1nnc(CC2CC2)o1,trypan blue,72 h,pIC50,6.80
CC(C)Nc1ccnc(Nc2cccc(-c3ccccn3)c2)n1,ATP luminescence,72 h,pEC50,5.32
Cc1ccc(NC(=O)NCc2ccc3c(c2)CN(C2CCC(=O)NC2=O)C3=O)cc1Cl (stereo not drawn),ATP luminescence,,pEC50,10.59
